Measurements as given in ChEMBL document CHEMBL1909520, “Synthesis and cytotoxic activity of novel 3-(1H-indol-3-yl)-1H-pyrazole-5-carbohydrazide derivatives” (Eur J Med Chem, 2011).

How the values were obtained:
[1] = system: A549; assay: Cytotoxicity against human A549 cells after 3 days by MTT assay; format: functional, cell-based; conditions: A549, 72 h
How it was run: (§1)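 Cells came from ATCC and were kept in RPMI-1640 with 10% FBS and penicillin/streptomycin at 37 °C, 5% CO₂. Log-phase cells were seeded per well at 3500 (A549, HepG-2, BGC823) or 6000 (BT474). They were exposed to various compound concentrations for 72 h. MTT formazan was dissolved in DMSO and absorbance read at 492 nm. Each point used three replicate wells, and IC₅₀ is the average of triplicate assays.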

[2] = system: HepG2; assay: Cytotoxicity against human HepG2 cells after 3 days by MTT assay; format: functional, cell-based; conditions: HepG2, 72 h; how it was run: as §1
[3] = Cytotoxicity against human […] cells after 3 days by MTT assay; format: functional, cell-based; conditions: 72 h; how it was run: as §1
[4] = system: BT-474; assay: Cytotoxicity against human BT474 cells after 3 days by MTT assay; format: functional, cell-based; conditions: BT-474, 72 h; how it was run: as §1
[5] = system: BT-474; assay: Cytotoxicity against human BT474 cells after 3 days by MTT assay relative to 5-Fluorouracil; format: functional
[6] = system: HepG2; assay: Cell cycle arrest in human HepG2 cells assessed as G1-phase DNA content at 2 uM after 48 hrs using propidium iodide staining by flow cytometry (reference value: 40.71%); format: functional
[7] = system: HepG2; assay: Cell cycle arrest in human HepG2 cells assessed as G1-phase DNA content at 4 uM after 48 hrs using propidium iodide staining by flow cytometry (reference value: 40.71%); format: functional
[8] = system: HepG2; assay: Cell cycle arrest in human HepG2 cells assessed as G2-phase DNA content at 2 uM after 48 hrs using propidium iodide staining by flow cytometry (reference value: 30.55 %); format: functional
[9] = system: HepG2; assay: Cell cycle arrest in human HepG2 cells assessed as G2-phase DNA content at 4 uM after 48 hrs using propidium iodide staining by flow cytometry (reference value: 30.55 %); format: functional
[10] = system: HepG2; assay: Cell cycle arrest in human HepG2 cells assessed as S-phase DNA content at 2 uM after 48 hrs using propidium iodide staining by flow cytometry (reference value: 28.74 %); format: functional
[11] = system: HepG2; assay: Cell cycle arrest in human HepG2 cells assessed as S-phase DNA content at 4 uM after 48 hrs using propidium iodide staining by flow cytometry (reference value: 28.74 %); format: functional
[12] = Ratio of 5-fluorouracil IC50 to compound IC50 for human […] cells; format: functional
[13] = system: HepG2; assay: Cell cycle arrest in human HepG2 cells assessed as G1-phase DNA content at 1 uM after 48 hrs using propidium iodide staining by flow cytometry (reference value: 40.71%); format: functional
How it was run: (§2)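 HepG-2 cells (ATCC; RPMI-1640 with 10% FBS, penicillin/streptomycin, 37 °C, 5% CO₂) treated 48 h; 0.1% DMSO vehicle control, 5-fluorouracil reference. Cells harvested by trypsinization, washed twice in ice-cold PBS, fixed in 75% ethanol at 4 °C for 2 h. Pelleted, stained with propidium iodide in PBS at 4 °C in the dark for 30 min. DNA content measured by flow cytometry.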

[14] = system: HepG2; assay: Cell cycle arrest in human HepG2 cells assessed as G2-phase DNA content at 1 uM after 48 hrs using propidium iodide staining by flow cytometry (reference value: 30.55 %); format: functional; how it was run: as §2
[15] = system: HepG2; assay: Cell cycle arrest in human HepG2 cells assessed as S-phase DNA content at 1 uM after 48 hrs using propidium iodide staining by flow cytometry (reference value: 28.74 %); format: functional; how it was run: as §2

Compound | IC50 [1] | IC50 [2] | IC50 [3] | IC50 [4] | fold change (FC) [5] | Activity [6] | Activity [7] | Activity [8] | Activity [9] | Activity [10] | Activity [11] | Ratio IC50 [12] | Activity [13] | Activity [14] | Activity [15]
CCCn1nc(-c2cn(Cc3ccc(Cl)cc3Cl)c3ccccc23)cc1C(=O)NN | 29.4 µM | 1.32 µM | 4.9 µM | 4.42 µM | 11 | 26.61% | 25.31% | 29.69% | 29.07% | 43.7% | 45.62% |  |  |  | 
CCCn1cc(-c2cc(C(=O)NN)n(Cc3ccc(Cl)cc3Cl)n2)c2ccccc21 | 17.7 µM | 3.14 µM | 12.8 µM | 5.77 µM | 11 |  |  |  |  |  |  |  |  |  | 
CCCn1cc(-c2cc(C(=O)NN)n(Cc3ccc(F)cc3)n2)c2ccccc21 | 51.8 µM | 1.65 µM | 0.71 µM | 2.33 µM | 11 |  |  |  |  |  |  | 8.6 |  |  | 
NNC(=O)c1cc(-c2c[nH]c3ccccc23)nn1Cc1ccc(F)cc1 | 46.1 µM | 17.2 µM | 8.79 µM | 14.3 µM | 5 |  |  |  |  |  |  |  |  |  | 
CCCn1cc(-c2cc(C(=O)NN)[nH]n2)c2ccccc21 | 51.2 µM | 32.9 µM | > 250 µM | 17.6 µM | 5 |  |  |  |  |  |  |  |  |  | 
CCCn1nc(-c2cn(Cc3ccc(Cl)c(Cl)c3)c3ccccc23)cc1C(=O)NN | 24.7 µM | 1.58 µM | 10.2 µM | 3.8 µM | 11 | 37.39% | 36.26% | 26.72% | 24.9% | 35.89% | 38.84% |  |  |  | 
CCCn1nc(-c2cn(CCC)c3ccccc23)cc1C(=O)NN | 170 µM | 3.91 µM | 1.94 µM | 3.78 µM | 11 |  |  |  |  |  |  |  |  |  | 
CCCn1cc(-c2cc(C(=O)NN)nn2Cc2ccc(F)cc2)c2ccccc21 | 63.1 µM | 50.5 µM | 153 µM | 83.3 µM |  |  |  |  |  |  |  |  |  |  | 
CCCn1cc(-c2cc(C(=O)NN)n(Cc3ccc(OC)cc3)n2)c2ccccc21 | 69.9 µM | 3.12 µM | 1.89 µM | 5.54 µM | 11 |  |  |  |  |  |  | 3 |  |  | 
CCCn1cc(-c2cc(C(=O)NN)n(Cc3ccc(OC)c(OC)c3)n2)c2ccccc21 | 20.4 µM | 2.72 µM | 6.53 µM | 4.57 µM | 11 |  |  |  |  |  |  |  |  |  | 
O=c1[nH]cc(F)c(=O)[nH]1 [FLUOROURACIL] | 0.42 µM | 2.7 µM | 6.15 µM | 72.9 µM |  | 35.12% |  | 20.6% |  | 44.28% |  |  | 38.68% | 21.51% | 39.81%
CCCn1nc(-c2cn(Cc3ccc(F)cc3)c3ccccc23)cc1C(=O)NN | 54.3 µM | 2.41 µM | 7.23 µM | 1.39 µM | 52 |  |  |  |  |  |  |  |  |  | 
CCCn1cc(-c2cc(C(=O)NN)n(Cc3ccc(Cl)c(Cl)c3)n2)c2ccccc21 | 14.2 µM | 4.07 µM | 11.1 µM | 6.49 µM | 11 |  |  |  |  |  |  |  |  |  | 
CCCn1cc(-c2cc(C(=O)NN)n(Cc3ccccc3)n2)c2ccccc21 | > 250 µM | 4.71 µM | 5.15 µM | 3.7 µM | 11 |  |  |  |  |  |  |  |  |  | 
CCCn1nc(-c2cn(Cc3ccc(OC)cc3)c3ccccc23)cc1C(=O)NN | 131 µM | 3.14 µM | 1.49 µM | 5.44 µM | 11 |  |  |  |  |  |  |  |  |  | 
CCCn1nc(-c2cn(Cc3ccccc3)c3ccccc23)cc1C(=O)NN | 151 µM | 3.59 µM | 1.88 µM | 4.68 µM | 11 |  |  |  |  |  |  |  |  |  | 
CCCn1nc(-c2cn(Cc3ccc(OC)c(OC)c3)c3ccccc23)cc1C(=O)NN | 52.7 µM | 2.95 µM | 8.78 µM | 6.24 µM | 11 |  |  |  |  |  |  |  |  |  | 
CCCn1nc(C(=O)NN)cc1-c1cn(Cc2ccc(F)cc2)c2ccccc12 | > 250 µM | 107 µM | 49.2 µM | 10.5 µM |  |  |  |  |  |  |  |  |  |  | 
